Assay results taken from ChEMBL document CHEMBL1127563, “Novel acyl-CoA:cholesterol acyltransferase inhibitors. Synthesis and biological activity of 3-quinolylurea derivatives” (J Med Chem, 1994).
“And” between values parts separate entries of the source, which are not always exact repeats. Equal entries are not always repeated.

Legend:
[1] = target: T1, Sterol O-acyltransferase 1 (Rattus norvegicus) (UniProt O70536); assay: Inhibitory activity against acyl coenzyme A:cholesterol acyltransferase at 10 e-6 M in rat microsomes; conditions: Microsome
T1 sequence (whole entry): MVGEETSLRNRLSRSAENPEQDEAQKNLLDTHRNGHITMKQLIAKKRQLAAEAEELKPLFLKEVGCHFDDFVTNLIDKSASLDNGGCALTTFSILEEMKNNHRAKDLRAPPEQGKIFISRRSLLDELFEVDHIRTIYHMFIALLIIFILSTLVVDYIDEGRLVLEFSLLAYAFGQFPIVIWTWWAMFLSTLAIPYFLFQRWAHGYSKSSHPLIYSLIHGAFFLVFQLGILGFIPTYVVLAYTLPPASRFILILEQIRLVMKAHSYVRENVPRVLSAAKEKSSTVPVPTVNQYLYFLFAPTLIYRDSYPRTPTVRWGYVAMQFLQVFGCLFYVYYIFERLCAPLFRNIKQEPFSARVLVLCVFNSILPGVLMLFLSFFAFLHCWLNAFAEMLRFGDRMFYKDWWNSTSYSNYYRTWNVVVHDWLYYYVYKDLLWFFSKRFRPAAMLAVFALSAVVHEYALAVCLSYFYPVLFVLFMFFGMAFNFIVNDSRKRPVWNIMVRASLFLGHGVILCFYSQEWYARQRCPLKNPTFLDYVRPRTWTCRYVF
Summary of the method: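 Intestinal mucosal microsomes from male 6-week-old Sprague–Dawley rats (100800g pellet); 0.2 mg protein preincubated 15 min at 37 °C in 0.154 M phosphate buffer with fatty-acid-free BSA, compound in DMSO added before preincubation at 1 μM final. Labeled cholesteryl ester from [1-14C]oleoyl-CoA and endogenous cholesterol, scraped and scintillation counted; % inhibition.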

Cricetinae gen. sp. [2] = assay: Plamsa cholesterol leval was measured in hamsters at 0.0001% cholesterol diet as a dietary admixture; type: functional, organism-based
Summary of the method: (§1)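 Male Golden hamsters, 10 weeks old, were fed either a stock diet or a cholesterol diet. The compound was mixed into the diet at 0.0001%, 0.0003% or 0.001% and given for 14 days. Animals were housed individually at 23 ± 1 °C and were not fasted. Blood was taken from the orbital sinus, and plasma cholesterol was measured enzymatically.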

[3] = target: T2, Sterol O-acyltransferase 1 (Rattus norvegicus, UniProt O70536); assay: Inhibitory activity against acyl coenzyme A:cholesterol acyltransferase in rat microsomes; design: species or system Microsome
T2 sequence (O70536 whole entry): T1 sequence (whole entry)
Summary of the method: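 Rat intestinal mucosal microsomes (male Sprague–Dawley, 6 weeks), 0.2 mg protein preincubated at 37 °C for 15 min in 0.154 M phosphate buffer with fatty-acid-free BSA and compound in DMSO; cholesteryl ester formation from [1-14C]oleoyl-CoA and endogenous cholesterol by scintillation counting. IC50 from inhibition curves.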

Cricetinae gen. sp. [4] = assay: Plamsa cholesterol leval was measured in hamsters at 0.001% cholesterol diet as a dietary admixture; type: functional, organism-based; summary of the method: as §1
Cricetinae gen. sp. [5] = assay: Plamsa cholesterol leval was measured in hamsters at 0.0003% cholesterol diet as a dietary admixture; conditions: Mesocricetus auratus

Row | SMILES | inhibition [1] [%] | Plasma cholesterol (Cricetinae gen. sp. [2]) | IC50 [3] [nM] | Plasma cholesterol (Cricetinae gen. sp. [4]) | Plasma cholesterol (Cricetinae gen. sp. [5]) [mg/dL]
1 | CC(C)c1ccc2ncc(NC(=O)Nc3ccc(F)cc3F)c(-c3ccccc3)c2c1 | 91.6 |  |  |  | 
2 | Cc1cc2ncc(NC(=O)Nc3ccc(F)cc3F)c(-c3ccccc3Cl)c2cc1C | 99.6 | 169 mg/dL and 279 mg/dL | 5.8 | 95 mg/dL and 213 mg/dL | 245
3 | Cc1ccc2ncc(NC(=O)Nc3ccc(F)cc3F)c(-c3ccccc3)c2c1 | 84.5 |  |  |  | 
4 | Cc1cc(C)c2nc(C)c(NC(=O)Nc3ccc(F)cc3F)c(-c3ccccc3Cl)c2c1 | 85.4 |  |  |  | 
5 | Cc1ccccc1-c1c(NC(=O)Nc2ccc(F)cc2F)cnc2ccc(Cl)cc12 | 97.2 |  | 28.7 |  | 
6 | Cc1ccc(-c2c(NC(=O)Nc3ccc(F)cc3F)cnc3ccc(Cl)cc23)cc1 | 87.4 |  | 160 |  | 
7 | Cc1cc(C)c2ncc(NC(=O)Nc3c(C(C)C)cccc3C(C)C)c(-c3ccccc3Cl)c2c1 | 98 |  | 28 |  | 
8 | COc1ccc(NC(=O)Nc2cnc3ccc(Cl)cc3c2-c2ccccc2)c(OC)c1 | 47.6 |  | 864 |  | 
9 | Cc1cc(C)c2ncc(NC(=O)Nc3c(F)cc(F)cc3F)c(-c3ccccc3Cl)c2c1 | 97.3 |  | 15 |  | 
10 | COc1ccccc1-c1c(NC(=O)Nc2ccc(F)cc2F)cnc2ccc(Cl)cc12 | 98.2 |  | 24 |  | 
11 | O=C(Nc1ccc(Cl)cc1)Nc1cnc2ccc(Cl)cc2c1-c1ccccc1 | 51.5 |  | 1300 |  | 
12 | CSc1ccc2ncc(NC(=O)Nc3ccc(F)cc3F)c(-c3ccccc3)c2c1 | 87.8 |  |  |  | 
13 | O=C(Nc1ccccc1F)Nc1cnc2ccc(Cl)cc2c1-c1ccccc1 | 75 |  | 929 |  | 
14 | Cc1cc(C)c2ncc(NC(=O)Nc3ccc(F)cc3F)c(-c3ccccc3C)c2c1 | 98.5 |  | 12 |  | 
15 | COc1ccc2ncc(NC(=O)Nc3ccc(F)cc3F)c(-c3ccccc3)c2c1 | 85.9 |  |  |  | 
16 | O=C(Nc1ccc(F)cc1F)Nc1cnc2ccc(C(F)(F)F)cc2c1-c1ccccc1 | 90.1 |  |  |  | 
17 | CN(C(=O)Nc1cnc2ccc(Cl)cc2c1-c1ccccc1)c1ccc(F)cc1F | 9.4 |  | > 1000 |  | 
18 | Cc1cc(Cl)cc2c(-c3ccccc3Cl)c(NC(=O)Nc3ccc(F)cc3F)cnc12 | 97.6 |  | 12 |  | 

Row | SMILES | inhibition [1] [%] | Plasma cholesterol (Cricetinae gen. sp. [2]) | IC50 [3] [nM] | Plasma cholesterol (Cricetinae gen. sp. [4]) | Plasma cholesterol (Cricetinae gen. sp. [5]) [mg/dL]
19 | O=C(Nc1ccc(F)cc1)Nc1cnc2ccc(Cl)cc2c1-c1ccccc1 | 66.5 |  | 800 |  | 
20 | O=C(Nc1ccc(F)cc1F)Nc1cnc2ccc(Br)cc2c1-c1ccccc1 | 85.5 |  |  |  | 
21 | CC(C)c1ccc2ncc(NC(=O)Nc3ccc(F)cc3F)c(-c3ccccc3Cl)c2c1 | 99.3 |  | 14 |  | 
22 | CCCCN(C(=O)Nc1ccc(F)cc1F)c1cnc2ccc(Cl)cc2c1-c1ccccc1 | 61.6 |  |  |  | 
23 | O=C(Nc1ccc(F)cc1F)Nc1cnc2ccc(Cl)cc2c1-c1cccc(Cl)c1 | 88.5 |  | 90.6 |  | 
24 | Cc1cc2c(-c3ccccc3C)c(NC(=O)Nc3ccc(F)cc3F)cnc2cc1Cl | 98.6 |  | 9.3 |  | 
25 | Cc1ccc2ncc(NC(=O)Nc3ccc(F)cc3F)c(-c3ccccc3C)c2c1 | 96.9 |  | 21.7 |  | 
26 | CCc1ccc2ncc(NC(=O)Nc3ccc(F)cc3F)c(-c3ccccc3Cl)c2c1 | 99.2 |  | 14 |  | 
27 | Cc1ccc2ncc(NC(=O)Nc3ccc(F)cc3F)c(-c3ccccc3Cl)c2c1 | 98.5 |  | 16.8 |  | 
28 | O=C(Nc1ccc(F)cc1F)Nc1cnc2ccc(Cl)cc2c1-c1ccc(Cl)cc1 | 77 |  | 534 |  | 
29 | Cc1cc(Cl)c2ncc(NC(=O)Nc3ccc(F)cc3F)c(-c3ccccc3Cl)c2c1 | 97.6 |  | 8.9 |  | 
30 | Cc1cccc2ncc(NC(=O)Nc3ccc(F)cc3F)c(-c3ccccc3Cl)c12 | 87.3 |  | 149 |  | 
31 | O=C(Nc1ccc(F)cc1F)Nc1cnc2ccccc2c1-c1ccccc1Cl | 91.8 |  | 125 |  | 
32 | O=C(Nc1ccc(F)cc1F)Nc1cnc2ccc(Cl)cc2c1-c1ccccc1 | 88.3 |  | 215 |  | 
33 | Cc1cc(C)c2ncc(NC(=O)Nc3ccc(F)cc3F)c(-c3ccccc3Cl)c2c1 | 98.9 |  | 9.2 |  | 
34 | COc1ccc(-c2c(NC(=O)Nc3ccc(F)cc3F)cnc3ccc(Cl)cc23)cc1 | 92.7 |  | 121 |  | 
35 | O=C(Nc1ccccc1)Nc1cnc2ccc(Cl)cc2c1-c1ccccc1 | 5 |  | > 1000 |  | 
36 | O=C(Nc1ccc(F)cc1F)Nc1cnc2ccc(Cl)cc2c1-c1ccccc1Cl | 98 |  | 21.2 |  | 
